The values below come from ChEMBL document CHEMBL1135536, “Structure-activity relationships in 4-aminoquinoline antiplasmodials. The role of the group at the 7-position” (J Med Chem, 2002).

Series [1] can be described thus: Acid dissociation constant of the tertiary ammonium group. Type of series: ADME. To be noted: read-out: pKa2. Put shortly: (§1)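 Glass-electrode potentiometric titration under nitrogen at 25 °C in 0.15 M NaCl background electrolyte. Data were fitted to give two pKa values per aminoquinoline. Reported values are the average of three independent measurements, with error given as 1 SD.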

Series [2] in a line: Association constant of hematin-aminoquinoline complex formation reported by spectrophotometric titration in aqueous dimethyl sulfoxide(DMSO) at pH 7.5. To be noted: buffer. Type of series: ADME. The procedure, abridged: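 Spectrophotometric titration of monomeric hematin with aminoquinoline, fitted to 1:1 complex formation. Run at 25 °C, pH 7.5, in 40% aqueous DMSO with 20 mM HEPES. Reported as log K, the average of three independent measurements ± 1 SEM.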

The nature of series [3]: Normalised IC50 was measured. Type of series: functional. Put shortly:
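Normalized IC50 is the D10 P. falciparum IC50 multiplied by α. α is the compound's calculated vacuolar accumulation ratio divided by chloroquine's, both from measured pKa values, assuming vacuolar pH 5.5 and external pH 7.4.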

The subject of another series is Plasmodium falciparum. Put plainly: In vitro antiplasmodial activity against chloroquine-sensitive Plasmodium falciparum D10. Type of series: functional, organism-based.
Series [4] can be described thus: Acid dissociation constant of the quinolinium cation. Type of series: ADME. To be noted: read-out: pKa1. Put shortly:
as §1

For `CCN(CC)CCNc1ccnc2cc(N)ccc12`, the pKa was determined as 10 in series [1] and 8.36 in series [4]. Moreover, the “Log K” value in series [2] was 4.35. Besides, the IC50 in series [3] was greater than 4830 nM; in the series on Plasmodium falciparum it was greater than 5000 nM.

With `CCN(CC)CCNc1ccnc2cc(C(F)(F)F)ccc12`, the pKa in series [1] stood at 7.65; in series [4], 7.5. The “Log K” value in series [2] is recorded as 4.67. Further, the concentration for half-maximal inhibition (IC50) came out at 48 nM in series [3] and 99 nM in the series with Plasmodium falciparum.

For `CCN(CC)CCNc1ccnc2cc(Br)ccc12`, the pKa in series [1] came to 7.97; in series [4], 7.93. For the same compound, in series [2], the “Log K” value is recorded as 4.99. Moreover, the 50% inhibitory concentration (IC50) was 28 nM in series [3] and 36 nM in the series with Plasmodium falciparum.

Take `CCN(CC)CCNc1ccnc2cc(F)ccc12`: the pKa is 9.24 in series [1] and 7.62 in series [4]. Moreover, the “Log K” value in series [2] was 4.6. Moreover, the half-inhibitory concentration (IC50) in series [3] was 92 nM; with Plasmodium falciparum it was 138 nM.

`CCN(CC)CCNc1ccnc2cc(OC)ccc12`: the pKa in series [1] was 9.5; in series [4] it was 8.09. Besides, in series [2], the “Log K” value is recorded as 4.83. For the same compound, the figures for the half-maximal inhibitory concentration (IC50) (in series [3]; in the series with Plasmodium falciparum) were 399 nM and 448 nM, respectively.

With `CCN(CC)CCNc1ccnc2cc(C)ccc12`, the pKa in series [1] turned out to be 9.51; in series [4] it was 8.12. In series [2], the “Log K” value is 4.86. Moreover, the IC50 in series [3] was determined as 74 nM; with Plasmodium falciparum, 82 nM.

Consider `CCN(CC)CCNc1ccnc2cc(O)ccc12`, for which the values for the pKa in series [1] and in series [4] were 8.95 and 6.82, respectively. For the same compound, the “Log K” value in series [2] is listed as 4.48. Further, the IC50 in series [3] amounted to 700 nM; in the series on Plasmodium falciparum it was 3070 nM.

Consider `CCN(CC)CCNc1ccnc2cc(Cl)ccc12`, for which the pKa came to 8.83 in series [1] and 7.56 in series [4]. The “Log K” value in series [2] is given as 5.81. Moreover, the half-inhibitory concentration (IC50) in series [3] was determined as 23 nM; in the series with Plasmodium falciparum, 37 nM.

`CCN(CC)CCNc1ccnc2cc([N+](=O)[O-])ccc12`: the pKa in series [1] was determined as 8.8; in series [4], 6.28. Also, the “Log K” value in series [2] worked out at 4.65. In addition, the IC50 in series [3] came to 28 nM; with Plasmodium falciparum, 325 nM.

As to `CCN(CC)CCNc1ccnc2cc(I)ccc12`, the pKa is 7.79 in series [1] and 7.48 in series [4]. In series [2], the “Log K” value is 5.02. Also, the concentration for half-maximal inhibition (IC50) in series [3] came out at 17 nM; in the series on Plasmodium falciparum, 35 nM.

In the case of `CCN(CC)CCNc1ccnc2ccccc12`, the pKa in series [1] was determined as 9.42; in series [4], 7.96. Also, in series [2], the “Log K” value is given as 4.75. Also, the half-inhibitory concentration (IC50) in series [3] stood at 892 nM; in the series with Plasmodium falciparum it was 1060 nM.

The term IC50 denotes the concentration that gives 50% inhibition. High values mean weaker potency in that assay, low ones greater potency in that assay.
